HSV replic up: enhancers of HSV replication in host cells, fold increase, host cell viability; HSV replication augmentation in cells; maximum fold increase; hit rate 0.005% among 220,000; AID 1956, 2009; in the data active = maximum fold increase above about 1.5; tested in PC3 cells
L major viab: Leishmania major promastigote growth inhibition, primary screen; Leishmania major promastigotes, resazurin fluorescence viability; inhibition, % at 10 µM; hit rate 9% among 200,000; AID 1063, 2008; in the data active = inhibition above about 50%;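 also: promastigotes grown with compound for 44 hours at 28 °C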
MT stabilize HCS: microtubule stabilizers in HeLa cells, primary screen, imaging, high-content imaging; HeLa tubulin immunostaining HCS, 24 h; share of cells brighter than vehicle mean+2SD; % tubulin-high responders, % at 10 µM; hit rate 0.83% among 200,000; AID 2205, 2009;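 active = plate Z-score above 3 for both tubulin-high and condensed-nucleus cell shares, with cell loss under 80%, at 10 µM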;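 also: anti alpha tubulin signal scored within the nucleus-defined area of each cell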
Dynein cargo inh: inhibitors of GR-EGFP nuclear translocation, primary screen, dynein cargo transport inhibitor project, imaging, high-content, 3617.4 mouse cells; test concentration mostly 20 µM; stimulated with dexamethasone, 1 µM; hits give low values; z-score, hits read low; hit rate 0.47% among 220,000; AID 1381, 2008;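 active = plate z-score of nuclear minus cytoplasmic receptor signal below a set negative limit, without overly bright fluorescence or cell loss, cut at about -3.5 in these data, passing the limit was not always enough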;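 also: z-score of nuclear minus cytoplasmic ring GR-EGFP intensity difference per well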
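Buffer or medium: tet-free, stripped-serum medium; reagent: dexamethasone at 1.0 µM final, 30 min; incubation: 48 h induction, 1 h compound, 30 min dex at 37 °C; measured by: formaldehyde fixation, Hoechst nuclear stain, 10x automated fluorescence imaging; read-out: nuclear-to-cytoplasmic GR-EGFP distribution per well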
bCat nuc transl: modulators of beta-catenin nuclear translocation, primary screen, imaging, HeLa cells, immunofluorescence, high-content; AID 1665, 2009; nuclear translocation activity, % at 5 µM; hit rate 0.3% among 190,000;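 active = nuclear translocation activity above 50% at 5 µM, with a well cell count of 50 or more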;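 also: per-cell ratio of nuclear to cytoplasmic median beta-catenin stain intensity; plate controls were DMSO negative control for no effect and GSK-3 inhibitor IX positive control for full effect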
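Test system: human HeLa cell line; Doses: 5 µM primary, 0.02–20 µM confirmation; Incubation: 24 h compound exposure, 37°C; Detection: beta-catenin immunofluorescence imaging with DAPI; Read-out: beta-catenin nuclear/cytoplasmic ratio, % activation.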
* = called active by the depositor; i = inactive; · = no result shown. Shown are actives, neighbours in structure and some others; about 8.9% of the full set was active somewhere.

SMILES | HSV replic up | L major viab | MT stabilize HCS | Dynein cargo inh | bCat nuc transl
COc1ccc(CCNC(=O)COC(=O)C2CC2)cc1 | i | -6 | 3 | -0.47 | -3
COc1cc(/C=C(\C#N)C(=O)Nc2ccc3c(c2)OCCO3)ccc1O | i | · | · | 2.7 | -1
CC(=O)c1ccc(N2CCN(CC(=O)Nc3ccc(N4CCOCC4)cc3)CC2)cc1 | i | 2 | 2 | 0.22 | -2
O=C(C(=O)N1CCCc2ccccc21)c1cn(CC(=O)N2CCOCC2)c2ccccc12 | · | -6 | 3 | -1.3 | 1
CC(C)(C)C1CCC(OC(=O)C[N+]2(C)CCCC2)CC1 (stereo not given) | i | 6 | 2 | 0.4 | ·
CC(NC(=O)Cn1c(=O)oc2cc(S(=O)(=O)N3CCCC3)ccc21)c1ccccc1 (stereo not given) | i | 100* | 5 | 0.4 | 2
Cc1cc(Cl)ccc1NC(=S)NCc1cccs1 | i | 77* | 4 | -0.49 | -1
CCOCCn1c(=NC(=O)c2cc3ccccc3oc2=O)sc2cc(S(N)(=O)=O)ccc21 | i | -3 | 1 | -2.5 | -1
CCn1c(/C=C/N(C(C)=O)c2ccccc2)[n+](CC)c2ccc(Cl)cc21 | i | 18 | 1 | -0.051 | -2
NS(=O)(=O)c1ccc(NC(=O)CSc2ccccn2)cc1 | i | -3 | 3 | 0.35 | -3
Cc1cc2c3c(c1)C(C)(c1ccccc1)CC(C)(C)N3C(=O)C21C(C#N)=C(N)OC2=C1C(=O)CC(C)(C)C2 (stereo not given) | i | 51* | 3 | 0.044 | ·
COC(=O)c1cc(NC(=S)N2CCN(C(=O)C3CCCO3)CC2)cc(C(=O)OC)c1 (stereo not given) | i | -5 | 4 | 0.023 | -3
COc1ccccc1NC(c1cccnc1)c1ccc2cccnc2c1O (stereo not given) | i | 3 | 2 | 0.95 | 0
Cc1onc(-c2ccccc2Cl)c1C(=O)Nc1ccc(Cl)cn1 | i | · | · | 1.4 | -1
CCOC(=O)C1CCN(C(=O)C23CC4CC(CC(C4)C2)C3)CC1 | i | 104* | 3 | -0.37 | 1
CC1(C)Cc2ccccc2C2=NNC(=O)C2=N1 | i | 100* | 4 | -0.95 | 1
Cc1c(-c2cccc(NC(=O)c3ccco3)c2)nc2ncccn12 | i | 100* | 4 | 0.31 | -2
O=S(=O)(NC1c2cccc3cccc(c23)C1N1CCNCC1)c1ccccc1 (stereo not given) | i | 23 | 3 | 0.032 | -1
Cc1cccc(NC(=S)NC2CC3CCCC(C2)N3Cc2ccco2)c1 (stereo not given) | i | 63* | 2 | 0.38 | 1
Nc1nn2cc(-c3ccccc3)nc2c2ccccc12 | i | 87* | 4 | -0.25 | -1
O=C(C[n+]1cc2ccccc2c2ccccc21)c1ccccc1 | i | 99* | 1 | -0.4 | 0
CCOc1ccc2[nH]c(=O)c(CN(CC3COCCO3)C(=O)c3ccc(C)cc3)cc2c1 (stereo not given) | i | 93* | 2 | -0.29 | -2
CCCN(CCC)CCCNS(=O)(=O)c1cc(Br)cc2c1N(C(C)=O)CC2 | i | 87* | 4 | -0.18 | -1
NC(=O)c1ccc(NCC2COc3ccccc3O2)c([N+](=O)[O-])c1 (stereo not given) | i | 12 | 6 | -0.68 | -2
CCN(c1ccccc1)S(=O)(=O)c1ccc(OC)c(NC(=O)CNC)c1 | i | 7 | 8 | -0.44 | 2
SMILES | HSV replic up | L major viab | MT stabilize HCS | Dynein cargo inh | bCat nuc transl
COc1ccc(-c2cc3nc4c(c(=O)n3[nH]2)CCC4)cc1 | i | 9 | 3 | 1.7 | ·
CC1=C(C(=O)c2ccccc2)C(c2cccc([N+](=O)[O-])c2)NC(=S)N1 (stereo not given) | i | 6 | 4 | 0.28 | -1
CC(C)c1ccc2c(c1)C(c1ccc(N3CCOCC3)cc1)=NNC(c1cccs1)=N2 | i | 83* | 2 | -1.7 | 4
CC(C)(C)c1cc2cccnc2n1Cc1cccc(Cl)c1 | i | 32 | 2 | -0.47 | 0
Fc1cccc(NC(=S)N2CCn3cccc3C2c2cccnc2)c1 (stereo not given) | i | 92* | 2 | 0.13 | 0
CCOC(=O)C1=C(C)NC(=O)NC1c1ccc(OC(C)C(=O)O)c(OC)c1 (stereo not given) | i | -9 | 5 | 0.047 | ·
CN(C)CCCOc1ccc2c(c1)Sc1ccccc1CC2=O | i | 100* | 2 | 1.6 | -1
COc1ccc(N2CCN(C(CNC(=O)C(=O)NCC3CCCO3)c3ccco3)CC2)cc1 (stereo not given) | i | -4 | 1 | 0.35 | -1
